Source: PubChem BioAssay (several laboratories)
A selection: hits, their analogues and other compounds. The true share with any hit is near 2.9%.
Cdc25B block: human M-phase inducer phosphatase 2 inhibition. P30305. recombinant Cdc25B, OMFP fluorescence Ex485/Em525. inhibition, %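 (compounds tested at 10 µM final in the well)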. actives 0.1% (n = 65,000). AID 368; in the data active means inhibition above about 50%
MKP-1 inh: inhibitors of human MKP-1 phosphatase; P28562; recombinant MKP-1, OMFP hydrolysis fluorescence; inhibition, %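 (compounds tested at a single concentration somewhere between 10 and 100 µM)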; actives 0.15% (n = 65,000); AID 374;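 active means inhibition above about 50%, limit read from the data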;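 further: 0% = DMSO max control wells and 100% = wells with enzyme stopped by NaOH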
Target sequence (P28562 whole entry, looked up): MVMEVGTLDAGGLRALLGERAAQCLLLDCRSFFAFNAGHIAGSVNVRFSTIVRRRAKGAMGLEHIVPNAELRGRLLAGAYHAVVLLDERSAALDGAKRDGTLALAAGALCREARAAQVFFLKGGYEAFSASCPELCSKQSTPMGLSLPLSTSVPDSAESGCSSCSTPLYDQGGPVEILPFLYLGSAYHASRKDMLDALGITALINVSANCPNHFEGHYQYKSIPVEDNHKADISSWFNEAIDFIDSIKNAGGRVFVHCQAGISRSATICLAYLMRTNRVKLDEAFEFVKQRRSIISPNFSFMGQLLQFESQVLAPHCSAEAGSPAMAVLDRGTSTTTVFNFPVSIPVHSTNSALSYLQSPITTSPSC
E coli RNAP: blocks E. coli RNA polymerase transcription; P0A8V2; fluorescence transcription assay; inhibition, %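 (tested at 10 µM)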; actives 0.2% (n = 62,000); in the data active means inhibition above about 20%;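 further: 0% = enzyme without compound and 100% = no enzyme blank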
Hsp90 inh: displaces geldanamycin probe from tumor Hsp90 | P07900 | NCI-N417 lysate Hsp90, Cy3B-geldanamycin FP displacement | inhibition, % at 30 µM | actives 0.35% (n = 64,000);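 active means inhibition above 50%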;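 further: 0% = tracer plus lysate wells and 100% = tracer alone without lysate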
Ecoli tolC: E. coli tolC mutant growth inhibition. growth inhibition, % at 10 µM (by protocol). E. coli BW25113 tolC mutant growth, OD615. actives 2.2% (n = 65,000);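 active means growth inhibition at or above a cutoff equal to the mean over every tested compound plus 3 SD, cut at about 60% in these data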;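 further: growth measured after 20 h incubation at 37 °C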
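Assay system: tolC-deleted E. coli BW25113. Medium: kanamycin-containing LB broth (50 µg/mL). Dosing: 10 µM final, single dose. Timing: bacterial growth with compound for 20 h at 37 °C. Detection: A615 absorbance measurement. Read-out basis: growth inhibition in percent.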
BAP1 block: human BAP1 deubiquitinase inhibition; calls only at 20 µM; Q92560; recombinant BAP1, Ub-AMC hydrolysis fluorescence kinetic; stronger effect = lower value; actives 0.48% (n = 72,000);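 active means activity remaining at or below 50% of control, provided the compound also passes the data quality filters; inactive means the rest, including low values that fail the filters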;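 further: 100% = DMSO wells rate and 0% = substrate alone blank rate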
* hit, by the source's call; i = inactive; x = no result shown; + = active, no number.

SMILES	Cdc25B block	MKP-1 inh	E coli RNAP	Hsp90 inh	Ecoli tolC	BAP1 block
CCCn1nnc(NC(=O)c2cc(Br)cc(Br)c2OC)n1	-13	50*	x	1	14	i
c1ccc(-c2cc(-c3nc(-c4cccnc4)no3)c3ccccc3n2)cc1	16	22	x	-2	-10	i
N#C/C(=C(/O)CN1C(=O)c2ccccc2C1=O)c1nc2ccccc2[nH]1	-8	9	5	-2	-6	i
S=c1[nH]nc(-c2ccco2)o1	x	x	x	x	x	i
CCN(CC)S(=O)(=O)c1ccc2oc(C(=O)Nc3ccc(OC)cc3OC)c(C)c2c1	-11	19	1	1	-1	x
N#Cc1cccc(N=c2oc3ccc(Br)cc3cc2-c2nc3ccccc3[nH]2)c1	x	x	x	x	x	i
Cc1ccc(O)c(Sc2cc(C)ccc2O)c1	-6	13	9	5	40	i
CCN(CC)CCCC(C)Nc1cc(O)cc2cccnc12 (stereo not drawn)	x	x	x	138*	x	x
N#C/C(=C(/O)CSc1nnc(Cc2cccs2)n1C1CCCCC1)c1nc2ccccc2[nH]1	0	52*	4	x	26	x
CCCn1c(SCC#N)nc2c(c1=O)C1(CCCC1)Cc1ccccc1-2	-1	-27	6	-1	2	i
CC1=C(C(=O)OCCc2ccccc2)C(c2cc3c(cc2Br)OCO3)NC(=O)N1C (stereo not drawn)	x	x	x	x	x	i
CC(=O)N1CCN(c2ccc([N+](=O)[O-])cc2Cl)CC1	x	x	x	x	x	i
CC1CCN(S(=O)(=O)c2ccc3c(c2)c(=O)c(C(=O)NC2CCCC2)cn3C)CC1	-1	50*	-1	2	7	i
N#Cc1cn(Cc2cccc(Cl)c2)c2ccccc12	-6	0	6	-8	97*	i
CCOC(=O)c1c(NC(=O)c2cccc(Cl)c2)sc(C(=O)Nc2ccccc2C)c1C	x	x	x	x	x	i
COc1ccc(-c2nc(-c3cccs3)c(-c3cccs3)[nH]2)cc1O	4	7	-2	0	97*	i
Cc1ccc(N2C(=O)[C@@H]3[C@H](C2=O)C2c4ccccc4C=CN2[C@@H]3C(=O)c2ccco2)cc1 (stereo partly drawn)	10	2	7	-23	8	i
CCc1ccc(NC(=O)CSc2nnnn2-c2ccc(C(=O)O)cc2)cc1	x	x	x	x	x	i
O=c1[nH]c(=O)n(C2CCCCCC2)c(O)c1C=NCc1ccc(F)cc1	-6	21	4	-1	99*	i
COc1ccc(-c2csc(N(CC3CCCO3)C(=O)c3ccco3)n2)cc1 (stereo not drawn)	2	-6	x	0	61*	i
CC(=O)c1c(O)cc(C)n(Nc2nc(C)cc(C)n2)c1=O	4	-1	10	28	73*	i
c1ccc(CCc2nc(-c3cccnc3)no2)cc1	-3	-7	-9	-2	-5	i
COc1ccc2ccccc2c1C1NC(=S)NC(C)=C1C(=O)Nc1ccccc1C (stereo not drawn)	x	x	x	x	x	i
c1ccc(-c2csc(N3CCN(c4ccccn4)CC3)n2)cc1	-2	5	4	0	88*	i
Clc1ccc(OCCn2ccnc2)c2ccccc12	-22	6	4	-2	100*	i
SMILES	Cdc25B block	MKP-1 inh	E coli RNAP	Hsp90 inh	Ecoli tolC	BAP1 block
Oc1ccc(Cl)cc1Cc1cc(Cl)ccc1O	-5	19	x	x	100*	x
Cc1n[nH]c(C)c1S(=O)(=O)N(CC(=O)Nc1ccc2c(c1)OCCO2)c1ccc(C(C)C)cc1	1	11	7	3	66*	i
c1ccc(-c2ccccc2-c2nc(-c3cccnc3)no2)cc1	-4	7	12	-6	98*	i
CCOC(=O)c1ccc2c3c(onc13)-c1ccccc1C2=O	x	x	x	x	x	i
Cn1cccc1Cc1nnc(SCC(=O)Nc2ccc(F)cc2)n1-c1ccc(F)cc1	-3	3	5	-2	16	i
COc1ccc(C2C3C(=O)N(c4ccccc4Cl)C(=O)C3ON2c2ccccc2)cc1 (stereo not drawn)	x	x	x	x	x	i
O=C(OCc1nnc(-c2ccccc2)o1)c1cn(-c2ccccc2)nc1-c1ccccc1	-15	-9	0	x	18	x
Cc1ccc2c(c1)c1c3n2CCN(C(=O)CN2CCN(C)CC2)C3CCC1 (stereo not drawn)	9	1	3	9	2	i
